This note sets out measurements from ChEMBL document CHEMBL4609977, “Synthesis of natural product-like polyprenylated phenols and quinones: Evaluation of their neuroprotective activities” (Bioorg Med Chem, 2020).

Test system in one series: not listed separately
In words: Cytotoxicity against human SH-SY5Y cells assessed as cell viability at 5 uM measured after 24 hrs by MTT assay relative to control. Type of series: cell-based. To be noted: read-out: Activity. In a few lines:
(§1)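 SH-SY5Y cells (ECACC) were seeded at 5.0 × 10⁴ cells/well and grown 24 h in E-MEM/F12 with 0.3% FBS. Compound in DMSO (final <0.5%) was added in serum-free medium without H₂O₂ and incubated 24 h at 37 °C, 5% CO₂. Viability was read by MTT (5 mg/mL, 24 h, A595). Mean ± SD, n = 3.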
Take `CC(C)=CCC/C(C)=C/CC/C(C)=C/Cc1c(C)cc(O)cc1O`: the viability at 24 h, 5 µM is 63%.

For another series, the target named is T1, Amine oxidase [flavin-containing] B (Homo sapiens, UniProt P27338).
T1 sequence (P27338 whole entry): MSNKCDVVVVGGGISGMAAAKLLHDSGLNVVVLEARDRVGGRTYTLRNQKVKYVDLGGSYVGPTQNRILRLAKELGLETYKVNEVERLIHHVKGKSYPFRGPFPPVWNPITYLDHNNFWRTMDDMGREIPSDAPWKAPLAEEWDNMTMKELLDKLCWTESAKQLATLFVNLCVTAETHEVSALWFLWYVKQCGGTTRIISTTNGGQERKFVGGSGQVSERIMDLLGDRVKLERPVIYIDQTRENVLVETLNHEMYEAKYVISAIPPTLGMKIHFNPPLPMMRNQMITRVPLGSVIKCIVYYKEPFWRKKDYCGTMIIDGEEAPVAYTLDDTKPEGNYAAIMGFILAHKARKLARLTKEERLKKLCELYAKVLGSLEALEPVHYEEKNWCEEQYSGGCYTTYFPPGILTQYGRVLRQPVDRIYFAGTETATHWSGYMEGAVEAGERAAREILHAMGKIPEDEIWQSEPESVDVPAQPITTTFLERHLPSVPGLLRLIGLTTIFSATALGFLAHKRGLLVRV
In words: Mixed inhibition of recombinant human MAO-B expressed in baculovirus infected BTI insect cells at 0.32 to 2.6 uM by Lineweaver-Burk plot analysis.
Details: not given; call rule not given here
Take `CC(C)=CCC/C(C)=C/CC/C(C)=C/Cc1c(C)cc(O)c(O)c1O`: the “inhibition (INH)” value is “Active”.

For the next series, the target named is T1, Amine oxidase [flavin-containing] B. Briefly: Mixed inhibition of recombinant human MAO-B expressed in baculovirus infected BTI insect cells at 0.7 to 2.8 uM by Lineweaver-Burk plot analysis.
Details: not given
For the compound `CC(C)=CCC/C(C)=C/CC/C(C)=C/CC1=C(C)C(=O)C(O)=C(O)C1=O`, the “inhibition (INH)” value was “Active”.

For the next series the target is unchanged. In words: Inhibition of recombinant human MAO-B expressed in baculovirus infected BTI insect cells assessed as reduction in formation of 4-quinolinol at 25 uM using kynuramine as substrate preincubated with substrate for 10 mins followed by enzyme addition and measured after 20 mins by fluorescence based microplate reader assay relative to control.
Details: not given
Broadly, the inhibition is the relative decrease from the control value, in per cent. Turning to `CC(C)=CCC/C(C)=C/Cc1c(C)c(C=O)c(O)c(C/C=C(\C)CCC=C(C)C)c1O`, the inhibition at 25 µM stood at 48.1%.

Regarding `CC(C)=CCc1c(C)c(C=O)c(O)c(CC=C(C)C)c1O`, the inhibition at 25 µM was 84.7%.

Consider `CC(C)=CCc1c(O)cc(O)c(C(=O)O)c1C`, for which the inhibition at 25 µM came out at 16.3%.

Consider `COc1c(C)c(C/C=C(\C)CC/C=C(\C)CCC=C(C)C)c(OC)c(OC)c1OC`, for which the inhibition at 25 µM was found to be 15.2%.

As for `COc1cc(C)c(CC=C(C)C)c(OC)c1`, the inhibition at 25 µM amounted to 5.4%.

For the compound `COc1c(C)c(C/C=C(\C)CCC=C(C)C)c(OC)c(OC)c1OC`, the inhibition at 25 µM was found to be 38%.

`CC(C)=CCC/C(C)=C/Cc1c(C)cc(O)c(O)c1O`: the inhibition at 25 µM is 88.7%.

Take `CC(C)=CCC/C(C)=C/CC/C(C)=C/Cc1c(C)cc(O)cc1O`: the inhibition at 25 µM is 96.4%.

`CC(C)=CCc1c(C)cc(O)cc1O`: the inhibition at 25 µM came out at 4.2%.

Take `CC(C)=CCC/C(C)=C/CC/C(C)=C/CC1=C(C)C(=O)C(O)=C(O)C1=O`: the inhibition at 25 µM came out at 93.1%.

Consider `COc1cc(C)c(CC=C(C)C)c(OC)c1OC`, for which the inhibition at 25 µM is 18.6%.

On to `CC(C)=CCC/C(C)=C/Cc1c(C)cc(O)cc1O`, for which the inhibition at 25 µM is 30.7%.

Turning to `CC(C)=CCc1c(C)cc(O)c(O)c1O`, the inhibition at 25 µM came out at 32.7%.

Regarding `CC(C)=CCc1c(O)cc(O)c(C=O)c1C`, the inhibition at 25 µM worked out at 36.3%.

Consider `COc1cc(C)c(C/C=C(\C)CC/C=C(\C)CCC=C(C)C)c(OC)c1OC`, for which the inhibition at 25 µM came to 34.9%.

As to `CC(C)=CCC/C(C)=C/CC/C(C)=C/Cc1c(C)c(C=O)c(O)c(C/C=C(\C)CC/C=C(\C)CCC=C(C)C)c1O`, the inhibition at 25 µM came out at 48.8%.

For `CC(C)=CCC/C(C)=C/CC1=C(C)C(=O)C(O)=C(O)C1=O`, the inhibition at 25 µM stood at 92.2%.

`COc1c(C)c(CC=C(C)C)c(OC)c(OC)c1OC`: the inhibition at 25 µM was 7.2%.

For `COc1cc(C)c(C/C=C(\C)CC/C=C(\C)CCC=C(C)C)c(OC)c1`, the inhibition at 25 µM came to 10.8%.

Consider `COc1cc(C)c(C/C=C(\C)CCC=C(C)C)c(OC)c1OC`, for which the inhibition at 25 µM is 5.9%.

With `CC(C)=CCC/C(C)=C/CC/C(C)=C/Cc1c(C)cc(O)c(O)c1O`, the inhibition at 25 µM worked out at 97.8%.

As for `CC(C)=CCC1=C(C)C(=O)C(O)=C(O)C1=O`, the inhibition at 25 µM came out at 38.3%.

Take `CC(C)=CCC/C(C)=C/Cc1c(O)cc(O)c(C=O)c1C`: the inhibition at 25 µM was determined as 77.4%.

Turning to `CC(C)=CCC/C(C)=C/Cc1c(O)cc(O)c(C(=O)O)c1C`, the inhibition at 25 µM came out at 31.2%.

As for `CC(C)=CCC/C(C)=C/CC/C(C)=C/Cc1c(O)cc(O)c(C(=O)O)c1C`, the inhibition at 25 µM is 49.2%.

`CC(C)=CCC/C(C)=C/CC/C(C)=C/Cc1c(O)cc(O)c(C=O)c1C`: the inhibition at 25 µM was found to be 91.2%.

The target is the same in the next series. Briefly: Inhibition of recombinant human MAO-B expressed in baculovirus infected BTI insect cells assessed as reduction in formation of 4-quinolinol using kynuramine as substrate preincubated with substrate for 10 mins followed by enzyme addition and measured after 20 mins by fluorescence based microplate reader assay.
Details: not given
One may read the IC50 as the point on the concentration scale where inhibition reaches its midpoint. As to `CC(C)=CCC/C(C)=C/Cc1c(C)c(C=O)c(O)c(C/C=C(\C)CCC=C(C)C)c1O`, the IC50 result was “Nd(Insoluble)”.

Regarding `CC(C)=CCC/C(C)=C/CC/C(C)=C/Cc1c(C)c(C=O)c(O)c(C/C=C(\C)CC/C=C(\C)CCC=C(C)C)c1O`, the half-inhibitory concentration (IC50) result is “Nd(Insoluble)”.

The same series, now with this note: read-out: IC50.
With `CC(C)=CCc1c(C)c(C=O)c(O)c(CC=C(C)C)c1O`, the concentration for half-maximal inhibition (IC50) stood at 5.5 µM.

As for `CC(C)=CCC/C(C)=C/Cc1c(C)cc(O)c(O)c1O`, the IC50 turned out to be 10.5 µM.

For the compound `CC(C)=CCC/C(C)=C/CC/C(C)=C/Cc1c(C)cc(O)cc1O`, the IC50 is 9.2 µM.

With `CC(C)=CCC/C(C)=C/CC/C(C)=C/CC1=C(C)C(=O)C(O)=C(O)C1=O`, the IC50 is 1.3 µM.

Regarding `CC(C)=CCC/C(C)=C/CC1=C(C)C(=O)C(O)=C(O)C1=O`, the IC50 was determined as 1.4 µM.

`CC(C)=CCC/C(C)=C/CC/C(C)=C/Cc1c(C)cc(O)c(O)c1O`: the IC50 turned out to be 1.3 µM.

For the compound `CC(C)=CCC/C(C)=C/Cc1c(O)cc(O)c(C=O)c1C`, the half-inhibitory concentration (IC50) was found to be 19.7 µM.

For the compound `CC(C)=CCC/C(C)=C/CC/C(C)=C/Cc1c(O)cc(O)c(C(=O)O)c1C`, the IC50 amounted to 26.5 µM.

Consider `CC(C)=CCC/C(C)=C/CC/C(C)=C/Cc1c(O)cc(O)c(C=O)c1C`, for which the 50% inhibitory concentration (IC50) worked out at 2.3 µM.

The next series has the same target. Briefly: Tight-binding competitive inhibition of recombinant human MAO-B expressed in baculovirus infected BTI insect cells at varying substrate concentration and IC50 of compound by tight-binding inhibition based assay.
Details: not given
In a few lines: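 For recombinant human MAO-B with kynuramine as substrate (fluorescent 4-quinolinol read-out), IC50 values were determined at different substrate concentrations and then plotted against substrate concentration to assess tight-binding competitive inhibition.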
On to `CC(C)=CCC/C(C)=C/CC/C(C)=C/CC1=C(C)C(=O)C(O)=C(O)C1=O`, for which the “inhibition (INH)” value is on record as “Active”.

As to `CC(C)=CCC/C(C)=C/CC/C(C)=C/Cc1c(C)cc(O)c(O)c1O`, the “inhibition (INH)” value is given as “Active”.

Test system in another series: not listed separately
In words: Cytotoxicity against human SH-SY5Y cells assessed as cell viability at 10 uM measured after 24 hrs by MTT assay relative to control. To be noted: read-out: Activity. Type of series: cell-based. In a few lines: as §1
(Tetrazolium assays rely on reduction of a dye to a coloured formazan, in cell work by metabolically active cells.)
As to `CC(C)=CCC/C(C)=C/CC/C(C)=C/Cc1c(C)cc(O)cc1O`, the viability at 24 h, 10 µM was found to be 60%.

For a further series, the system named is SH-SY5Y. In words: Cytotoxicity against human SH-SY5Y cells assessed as effect on cell viability at 10 uM measured after 24 hrs by MTT assay. Type of series: cell-based.
Details: not given
An outline of the steps:
as §1
With `CC(C)=CCC/C(C)=C/CC/C(C)=C/CC1=C(C)C(=O)C(O)=C(O)C1=O`, the Activity result is on record as “Non-Toxic”.

In the case of `CC(C)=CCC/C(C)=C/CC/C(C)=C/Cc1c(C)cc(O)c(O)c1O`, the Activity result is given as “Non-Toxic”.

For the compound `CC(C)=CCC/C(C)=C/CC/C(C)=C/Cc1c(O)cc(O)c(C=O)c1C`, the Activity result was “Non-Toxic”.

Test system in a further series: not listed separately
In words: Solubility of compound at >=25 uM. Type of series: physicochemical.
Details: not given
For `CC(C)=CCC/C(C)=C/Cc1c(C)c(C=O)c(O)c(C/C=C(\C)CCC=C(C)C)c1O`, the solubility entry was “Insoluble”.

For `CC(C)=CCC/C(C)=C/CC/C(C)=C/Cc1c(C)c(C=O)c(O)c(C/C=C(\C)CC/C=C(\C)CCC=C(C)C)c1O`, the solubility result is reported as “Insoluble”.

The subject of a further series is SH-SY5Y. Briefly: Neuroprotective activity against H2O2-induced cytotoxicity in human SH-SY5Y cells assessed as increase in cell viability at 10 uM measured after 24 hrs by MTT assay relative to H2O2-treated control.
Details: not given
Type of series: functional. An outline of the steps: (§2)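 SH-SY5Y cells were seeded at 5.0 × 10⁴ cells/well and given 24 h attachment. Compound (DMSO final <0.5%) and H₂O₂ (final 500 μM) were added together in serum-free E-MEM/F12 and left 24 h at 37 °C, 5% CO₂. Viability was by MTT (5 mg/mL, 24 h, absorbance 595 nm). Luteolin was the positive control. Mean ± SD, n = 3; one-way ANOVA with Dunnett's test against H₂O₂ alone.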
Take `CC(C)=CCC/C(C)=C/CC/C(C)=C/CC1=C(C)C(=O)C(O)=C(O)C1=O`: the Activity is over 20%.

Regarding `CC(C)=CCC/C(C)=C/CC/C(C)=C/Cc1c(C)cc(O)c(O)c1O`, the Activity is given as over 20%.

With `CC(C)=CCC/C(C)=C/CC/C(C)=C/Cc1c(O)cc(O)c(C=O)c1C`, the Activity is reported as over 20%.

The next series deals with SH-SY5Y. In words: Neuroprotective activity against H2O2-induced cytotoxicity in human SH-SY5Y cells assessed as increase in cell viability measured after 24 hrs by MTT assay.
Details: not given
In kind it is functional, cell-based. In a few lines: as §2
For the compound `CC(C)=CCC/C(C)=C/CC/C(C)=C/CC1=C(C)C(=O)C(O)=C(O)C1=O`, the Activity entry is “Dose-dependent effect”.

Consider `CC(C)=CCC/C(C)=C/CC/C(C)=C/Cc1c(C)cc(O)c(O)c1O`, for which the Activity entry is “Dose-dependent effect”.

Take `CC(C)=CCC/C(C)=C/CC/C(C)=C/Cc1c(O)cc(O)c(C=O)c1C`: the Activity entry is “Dose-dependent effect”.
